Results reported in ChEMBL document CHEMBL3098056, “Small molecule inhibitors of anthrax lethal factor toxin” (Bioorg Med Chem, 2014).

What was measured:
[1] = target: T1, Lethal factor (Bacillus anthracis, UniProt P15917); assay: Inhibition of Bacillus anthracis lethal factor assessed as MCA-KKVYPYPME[dnp]K amide cleavage after 30 mins by fluorescence plate reader analysis
T1 sequence (P15917 whole entry): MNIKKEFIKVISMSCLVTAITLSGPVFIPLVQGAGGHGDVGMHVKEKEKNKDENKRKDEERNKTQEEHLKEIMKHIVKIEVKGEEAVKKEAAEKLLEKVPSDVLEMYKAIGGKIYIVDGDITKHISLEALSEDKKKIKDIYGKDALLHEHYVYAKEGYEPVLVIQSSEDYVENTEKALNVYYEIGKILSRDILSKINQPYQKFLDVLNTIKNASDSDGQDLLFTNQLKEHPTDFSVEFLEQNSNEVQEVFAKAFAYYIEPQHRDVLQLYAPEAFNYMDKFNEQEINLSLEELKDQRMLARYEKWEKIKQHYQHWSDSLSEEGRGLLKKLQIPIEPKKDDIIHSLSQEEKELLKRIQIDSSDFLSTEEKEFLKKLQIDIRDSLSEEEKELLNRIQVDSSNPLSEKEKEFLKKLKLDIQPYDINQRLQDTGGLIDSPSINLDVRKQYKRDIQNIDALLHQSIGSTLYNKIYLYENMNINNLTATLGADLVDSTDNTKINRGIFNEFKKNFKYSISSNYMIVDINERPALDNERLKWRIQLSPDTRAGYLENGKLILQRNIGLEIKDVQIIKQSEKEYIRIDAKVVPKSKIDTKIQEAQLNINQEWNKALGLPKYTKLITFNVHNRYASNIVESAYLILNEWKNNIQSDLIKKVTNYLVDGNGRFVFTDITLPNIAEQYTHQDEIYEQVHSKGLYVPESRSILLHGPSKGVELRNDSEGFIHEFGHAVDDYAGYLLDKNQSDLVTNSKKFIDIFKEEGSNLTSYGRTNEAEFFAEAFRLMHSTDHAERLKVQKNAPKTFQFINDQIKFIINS

[2] = target: Botulinum neurotoxin type A (Clostridium botulinum, UniProt P0DPI0); assay: Inhibition of Clostridium bolulinum BoNT/A assessed as cleavage of MOCAc-Lys-Lys-Val-Tyr-Pro-Tyr-Pro-Met-Glu-Lys(Dnp)-NH2 after 40 mins by FRET assay
Sequence of Botulinum neurotoxin type A (P0DPI0 2-448 limits assumed): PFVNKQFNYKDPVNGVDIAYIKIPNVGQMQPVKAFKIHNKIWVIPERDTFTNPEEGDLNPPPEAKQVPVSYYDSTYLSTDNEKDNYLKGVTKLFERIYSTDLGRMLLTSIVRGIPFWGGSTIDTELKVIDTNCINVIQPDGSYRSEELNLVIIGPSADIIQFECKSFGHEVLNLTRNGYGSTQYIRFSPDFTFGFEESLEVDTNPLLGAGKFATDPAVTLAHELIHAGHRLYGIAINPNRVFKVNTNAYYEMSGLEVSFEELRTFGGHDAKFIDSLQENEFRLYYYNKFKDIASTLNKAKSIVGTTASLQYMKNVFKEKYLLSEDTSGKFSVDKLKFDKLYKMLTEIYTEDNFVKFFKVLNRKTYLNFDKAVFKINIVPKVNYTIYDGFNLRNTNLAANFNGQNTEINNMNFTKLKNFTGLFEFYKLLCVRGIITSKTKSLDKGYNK
Outline: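 BoNT/A light chain (2 nM) in a 96-well FRET format. Reactions were stopped with acetic acid to 0.5% and cleaved-substrate fluorescence read at 485 nm with excitation at 398 nm. The same format served for IC50 and mechanism kinetics.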

[3] = target: T1, Lethal factor; assay: Inhibition of Bacillus anthracis lethal factor
Outline: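 FRET-based assay: LF cleaves a SNAP-derived fluorogenic peptide, and cleavage is read as a change in fluorescence.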

[4] = target: T2, Interstitial collagenase (Homo sapiens, UniProt P03956); assay: Inhibition of human MMP-1 after 60 mins by FRET assay
T2 sequence (P03956 whole entry): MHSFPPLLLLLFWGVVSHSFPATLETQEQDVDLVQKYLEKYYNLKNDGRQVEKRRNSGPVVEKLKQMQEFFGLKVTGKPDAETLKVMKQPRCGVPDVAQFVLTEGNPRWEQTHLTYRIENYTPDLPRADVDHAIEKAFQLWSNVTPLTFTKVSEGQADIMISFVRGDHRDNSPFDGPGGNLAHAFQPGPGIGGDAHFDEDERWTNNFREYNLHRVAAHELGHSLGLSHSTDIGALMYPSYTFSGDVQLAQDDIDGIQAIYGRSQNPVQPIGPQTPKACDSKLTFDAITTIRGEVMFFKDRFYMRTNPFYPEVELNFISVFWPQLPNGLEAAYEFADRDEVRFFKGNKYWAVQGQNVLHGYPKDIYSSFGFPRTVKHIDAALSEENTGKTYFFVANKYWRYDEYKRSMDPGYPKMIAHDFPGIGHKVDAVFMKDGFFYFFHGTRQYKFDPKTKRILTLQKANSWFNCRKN
Outline: (§1)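 MMP-1 (38 nM) or MMP-9 (13 nM) with 50 fluorogenic substrate in 50 mM MOPS pH 6.0 and 0.05% NP-40, 37 °C for 60 min (linear range 90 min). Stopped with acetic acid (0.5% final); emission at 440 nm, excitation at 340 nm.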

[5] = target: Matrix metalloproteinase-9 (Homo sapiens, UniProt P14780); assay: Inhibition of human MMP-9 after 60 mins by FRET assay; outline: as §1
Sequence of Matrix metalloproteinase-9 (P14780 whole entry): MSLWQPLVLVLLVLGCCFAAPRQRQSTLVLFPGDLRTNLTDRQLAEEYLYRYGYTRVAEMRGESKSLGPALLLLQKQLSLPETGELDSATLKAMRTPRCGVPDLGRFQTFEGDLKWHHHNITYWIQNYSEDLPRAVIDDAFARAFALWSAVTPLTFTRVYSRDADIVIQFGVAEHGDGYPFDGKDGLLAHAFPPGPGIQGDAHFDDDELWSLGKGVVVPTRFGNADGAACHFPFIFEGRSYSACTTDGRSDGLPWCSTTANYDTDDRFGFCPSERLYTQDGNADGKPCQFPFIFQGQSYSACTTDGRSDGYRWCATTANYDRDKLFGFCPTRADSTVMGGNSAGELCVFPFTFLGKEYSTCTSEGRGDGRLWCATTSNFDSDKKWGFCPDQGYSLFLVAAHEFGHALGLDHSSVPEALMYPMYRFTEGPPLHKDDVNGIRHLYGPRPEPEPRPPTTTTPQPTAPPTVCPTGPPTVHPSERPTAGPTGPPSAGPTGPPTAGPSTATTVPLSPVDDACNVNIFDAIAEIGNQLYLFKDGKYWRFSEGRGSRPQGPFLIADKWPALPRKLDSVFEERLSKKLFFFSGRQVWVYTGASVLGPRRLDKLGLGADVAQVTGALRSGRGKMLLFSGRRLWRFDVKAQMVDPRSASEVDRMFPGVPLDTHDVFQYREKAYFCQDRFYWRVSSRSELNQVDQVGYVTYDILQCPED

| Structure (SMILES) | IC50 [1] | IC50 [2] | Ki [3] | IC50 [4] | IC50 [5] | IC50 [3] |
| --- | --- | --- | --- | --- | --- | --- |
| Cc1cc(N)c2cc(NC(=O)c3cccnc3)ccc2n1 | > 100 µM | > 100 µM |  |  |  |  |
| O=C(N/N=C/c1cc([N+](=O)[O-])ccc1O)c1ccc(O)c(O)c1 |  |  | 1100 nM |  |  |  |
| Cc1cc(N)c2cc(NC(=O)Nc3ccc4nc(C)cc(N)c4c3)ccc2n1 [AMINOQUINURIDE] | 3.2 µM | 7.2 µM |  | 31 µM | 100 µM |  |
| Cc1cc(N)c2cc(NC(=O)Nc3ccc(C(C)C)cc3)ccc2n1 | 83 µM | 62 µM |  |  |  |  |
| Cc1cc(N)c2cc(NC(=O)c3cccc(C(=O)c4ccccc4)c3)ccc2n1 | 73 µM | > 100 µM |  |  |  |  |
| COc1ccc(Cl)cc1CCC(=O)Nc1ccc2nc(C)cc(N)c2c1 | > 100 µM | > 100 µM |  |  |  |  |
| COc1cc(Cl)ccc1CCC(=O)Nc1ccc2nc(C)cc(N)c2c1 | 78 µM | > 100 µM |  |  |  |  |
| COc1cccc(CCC(=O)Nc2ccc3nc(C)cc(N)c3c2)c1 | > 100 µM | > 100 µM |  |  |  |  |
| COc1cccc(CCC(=O)Nc2ccc3nc(C)cc(N)c3c2)c1OC | > 100 µM | > 100 µM |  |  |  |  |
| Cc1cc(N)c2cc(NC(=O)CCc3ccccc3C)ccc2n1 | > 100 µM | > 100 µM |  |  |  |  |
| CNC(=O)[C@@H](CCc1ccccc1)NC(=O)[C@@H](CC(=O)NO)CC(C)C |  |  |  |  |  | 7 µM |
| Cc1cc(N)c2cc(NC(=O)c3cccc(-c4cncc5ccccc45)c3)ccc2n1 | 21 µM | > 100 µM |  | 50 µM | 48 µM |  |
| Cc1cc(N)c2cc(NC(=O)CCc3ccccc3OC(=O)c3ccccc3)ccc2n1 | > 100 µM | > 100 µM |  |  |  |  |
| Cc1cc(N)c2cc(NC(=O)c3ccc(-c4cncc5ccccc45)cc3)ccc2n1 | 13 µM | 65 µM |  | > 100 µM | 9.4 µM |  |
| Cc1cc(N)c2cc(NC(=O)c3cccc(-c4ccc5ncccc5c4)c3)ccc2n1 | 4.6 µM | 26 µM |  | > 100 µM | > 100 µM |  |
| COc1ncccc1CCC(=O)Nc1ccc2nc(C)cc(N)c2c1 | 41 µM | > 100 µM |  | > 100 µM | > 100 µM |  |
| Cc1cc(N)c2cc(NC(=O)Nc3ccc(-c4ccccc4)cc3)ccc2n1 | 79 µM | 79 µM |  |  |  |  |
| COc1ccc(/C=C/C(=O)Nc2ccc3nc(C)cc(N)c3c2)cc1 | 55 µM | > 100 µM |  |  |  |  |
| COc1ccc(CCC(=O)Nc2ccc3nc(C)cc(N)c3c2)cc1 | > 100 µM | > 100 µM |  |  |  |  |
| Cc1cc(N)c2cc(NC(=O)c3ccc(-c4cccnc4)cc3)ccc2n1 | 43 µM | 23 µM |  |  | > 100 µM |  |

| Structure (SMILES) | IC50 [1] | IC50 [2] | Ki [3] | IC50 [4] | IC50 [5] | IC50 [3] |
| --- | --- | --- | --- | --- | --- | --- |
| Cc1cc(N)c2cc(NC(=O)CCc3ccccc3C(F)(F)F)ccc2n1 | 38 µM | > 100 µM |  | > 100 µM | > 100 µM |  |
| Cc1cc(N)c2cc(NC(=O)c3ccc(-c4cccc5ncccc45)cc3)ccc2n1 | 10 µM | 34 µM |  |  |  |  |
| Cc1cc(N)c2cc(NC(=O)c3ccc(N4CCOCC4)cc3)ccc2n1 | > 100 µM | 27 µM |  |  |  |  |
| Cc1cc(N)c2cc(NC(=O)c3ccc(-c4ccccc4)cc3)ccc2n1 | 48 µM | > 100 µM |  |  | > 100 µM |  |
| Cc1cc(N)c2cc(NC(=O)c3ccc(Oc4ccccc4)cc3)ccc2n1 | 70 µM | > 100 µM |  | > 100 µM | > 100 µM |  |
| COc1ccccc1/C=C/C(=O)Nc1ccc2nc(C)cc(N)c2c1 | 46 µM | > 100 µM |  | > 100 µM | > 100 µM |  |
| Cc1cc(N)c2cc(NC(=O)NCc3ccccc3Cl)ccc2n1 | 61 µM | > 100 µM |  |  |  |  |
| COc1ccccc1CC(=O)Nc1ccc2nc(C)cc(N)c2c1 | > 100 µM | > 100 µM |  |  |  |  |
| Cc1cc(N)c2cc(NC(=O)Nc3ccc(C(=O)c4ccccc4)cc3)ccc2n1 | 26 µM | 67 µM |  | > 100 µM | > 100 µM |  |
| COc1ccc(Br)cc1CCC(=O)Nc1ccc2nc(C)cc(N)c2c1 | > 100 µM | > 100 µM |  |  |  |  |
| CCOC(=O)c1ccc(NC(=O)Nc2ccc3nc(C)cc(N)c3c2)cc1 | 87 µM | 51 µM |  |  |  |  |
| Cc1cc(N)c2cc(NC(=O)c3cccc(-c4cccc5ncccc45)c3)ccc2n1 | 33 µM | 68 µM |  | 65 µM | 50 µM |  |
| COc1ccccc1CNC(=O)Nc1ccc2nc(C)cc(N)c2c1 | > 100 µM | > 100 µM |  |  |  |  |
| Cc1cc(N)c2cc(NC(=O)Nc3ccc(F)cc3)ccc2n1 | 95 µM | 32 µM |  |  |  |  |
| COc1ccc2[nH]c(C(=O)Nc3ccc4nc(C)cc(N)c4c3)cc2c1 | 44 µM | 35 µM |  |  | > 100 µM |  |
| Cc1cc(N)c2cc(NC(=O)c3ccco3)ccc2n1 | > 100 µM | 47 µM |  |  |  |  |
| Cc1cc(N)c2cc(NC(=O)Cc3ccccc3Cl)ccc2n1 | > 100 µM | > 100 µM |  |  |  |  |
| Cc1cc(N)c2cc(NC(=O)CCc3ccc(F)cc3)ccc2n1 | > 100 µM | > 100 µM |  |  |  |  |
| COc1ccc(OC)c(CCC(=O)Nc2ccc3nc(C)cc(N)c3c2)c1 | > 100 µM | > 100 µM |  |  |  |  |
| COc1ccsc1CCC(=O)Nc1ccc2nc(C)cc(N)c2c1 | > 100 µM | > 100 µM |  |  |  |  |

| Structure (SMILES) | IC50 [1] | IC50 [2] | Ki [3] | IC50 [4] | IC50 [5] | IC50 [3] |
| --- | --- | --- | --- | --- | --- | --- |
| COc1ccncc1CCC(=O)Nc1ccc2nc(C)cc(N)c2c1 | > 50 µM | > 100 µM |  |  |  |  |
| COc1ccc(NC(=O)Nc2ccc3nc(C)cc(N)c3c2)cc1 | > 100 µM | 41 µM |  |  |  |  |
| Cc1cc(N)c2cc(NC(=O)c3cccc(-c4cccc5cccnc45)c3)ccc2n1 | 36 µM | 79 µM |  | > 100 µM | > 100 µM |  |
| Cc1cc(N)c2cc(NC(=O)COc3ccc(OCc4ccccc4)cc3)ccc2n1 | 33 µM | > 100 µM |  | > 100 µM | > 100 µM |  |
| CCCOc1ccccc1CCC(=O)Nc1ccc2nc(C)cc(N)c2c1 | > 100 µM | > 100 µM |  |  |  |  |
| Cc1cc(N)c2cc(NC(=O)c3cccc(N(C)C)c3)ccc2n1 | > 100 µM | > 100 µM |  |  |  |  |
| Cc1cc(N)c2cc(NC(=O)CCc3ccccc3Cl)ccc2n1 | > 100 µM | > 100 µM |  |  |  |  |
| Cc1cc(N)c2cc(NC(=O)CCc3ccccc3)ccc2n1 | > 100 µM | > 100 µM |  |  |  |  |
| Cc1cc(N)c2cc(NC(=O)Cc3ccccc3)ccc2n1 | > 100 µM | > 100 µM |  |  |  |  |
| Cc1cc(N)c2cc(NC(=O)c3ccc(-c4cnc5ccccc5c4)cc3)ccc2n1 | 3 µM | > 100 µM |  | 78 µM | 11 µM |  |
| CCOc1ccccc1CCC(=O)Nc1ccc2nc(C)cc(N)c2c1 | > 100 µM | > 100 µM |  |  |  |  |
| Cc1cc(N)c2cc(NC(=O)c3ccc(-c4cccc5cccnc45)cc3)ccc2n1 | 11 µM | 65 µM |  | > 100 µM | 17 µM |  |
| COc1cc(Br)ccc1CCC(=O)Nc1ccc2nc(C)cc(N)c2c1 | 58 µM | > 100 µM |  |  |  |  |
| Cc1cc(N)c2cc(NC(=O)c3cc4ccccc4o3)ccc2n1 | 90 µM | > 100 µM |  |  |  |  |
| Cc1cc(N)c2cc(NC(=O)Nc3ccc4c(c3)OCO4)ccc2n1 | > 100 µM | 41 µM |  |  |  |  |
| Cc1cc(=S)c(O)c(C(=S)NCc2ccc(-c3ccccc3)cc2)o1 |  |  |  |  |  | 14 µM |
| Cc1cc(N)c2cc(NC(=O)Cc3ccc4c(c3)OCO4)ccc2n1 | > 100 µM | > 100 µM |  |  |  |  |
| Cc1cc(N)c2cc(NC(=O)c3cccc(-c4ccc(N(C)C)cc4)c3)ccc2n1 |  | 69 µM |  |  | > 100 µM |  |
| Cc1cc(N)c2cc(NC(=O)c3cccc(-c4cnc5ccccc5c4)c3)ccc2n1 | 5.7 µM | 45 µM |  | > 100 µM | 16 µM |  |
